High-throughput results from PubChem.
In the library only some 0.72% were active in any assay of this set; here they are far more common.
hIAP act – human IAP activators, primary screen, biochemical, luminescence, uHTS; activation factor at 10 µM; purified human IAP, CDP-Star luminescence, 30 min; hits give high values; 1 = vehicle-only enzyme, 0 = enzyme-free background; Intestinal-type alkaline phosphatase (Homo sapiens), P09923; AID 2524, 2010; 330,000 compounds, 0.16% hits;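 active = activation factor of the enzyme at least 2-fold when tested at 20 µM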
Target sequence (P09923 whole entry, looked up): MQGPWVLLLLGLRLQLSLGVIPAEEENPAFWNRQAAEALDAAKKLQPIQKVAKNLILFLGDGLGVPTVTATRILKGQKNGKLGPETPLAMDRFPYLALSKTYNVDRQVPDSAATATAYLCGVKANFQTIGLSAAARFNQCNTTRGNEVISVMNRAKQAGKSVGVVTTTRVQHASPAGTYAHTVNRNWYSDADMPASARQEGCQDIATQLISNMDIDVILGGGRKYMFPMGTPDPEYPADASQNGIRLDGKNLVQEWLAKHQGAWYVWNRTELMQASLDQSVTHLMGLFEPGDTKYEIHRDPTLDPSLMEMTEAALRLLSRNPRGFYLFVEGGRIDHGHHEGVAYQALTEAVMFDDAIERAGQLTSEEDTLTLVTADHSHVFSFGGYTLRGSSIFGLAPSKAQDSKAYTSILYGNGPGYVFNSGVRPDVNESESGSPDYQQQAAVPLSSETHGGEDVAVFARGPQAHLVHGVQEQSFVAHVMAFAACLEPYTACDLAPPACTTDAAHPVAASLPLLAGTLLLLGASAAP
bIAP activator – bovine intestinal alkaline phosphatase activators, primary screen, biochemical, bovine IAP, CDP-star luminescence | activation factor at 20 µM | purified bovine IAP, 30 min; hits give high values; fold of DMSO-control signal, blank-subtracted | alkaline phosphatase, intestinal [Bos taurus] | AID 1016, 2008 | 200,000 compounds, 0.17% hits;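 active = activation factor of 2 or more at 20 µM, a signal rise over negative controls twice the positive control's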
mIAP activ – activators of mouse IAP, primary screen, biochemical, luminescence, uHTS | intestinal alkaline phosphatase [Mus musculus] | 330,000 compounds, 0.24% hits | AID 2805, 2010 | activation factor at 10 µM | muIAP, CDP-Star luminescence, 30 min; hits give high values; 1 = vehicle-only enzyme signal, 0 = enzyme-free wells;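 active = activation factor of at least 2 at 20 µM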
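System: mouse IAP enzyme. Reagent: CDP-Star chemiluminescent phosphatase substrate. Benchmarks: DMSO wells, no-enzyme wells. Times: 30 min enzyme-substrate-compound incubation at room temperature. Detection: luminescence from enzymatic CDP-Star hydrolysis. Doses: test compounds delivered from DMSO solution.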
mIAP block – inhibitors of mouse IAP, primary screen, biochemical, luminescence, uHTS. 330,000 compounds, 0.2% hits. intestinal alkaline phosphatase [Mus musculus]. AID 2806, 2010. purified mouse IAP, CDP-Star luminescence, 30 min. inhibition, % at 10 µM;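 active = inhibition of at least 40% at 10 µM in the primary screen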
bIAP inh – bovine intestinal alkaline phosphatase inhibitors, primary screen, selectivity assay for TNAP inhibitor project, biochemical, bovine IAP, CDP-star luminescence. purified bovine IAP, 30 min. inhibition, % at 20 µM. 190,000 tested, under 10 active. AID 1019, 2008;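 active = over 50% inhibition of intestinal alkaline phosphatase at 20 µM in the single-dose screen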
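Assay system: bovine IAP enzyme; medium: DEA buffer 100 mM, pH 9.8, with MgCl2 1.0 mM, ZnCl2 0.02 mM; doses: 20 µM single dose; incubation: enzyme reaction for 30 min at room temperature; detection: CDP-star luminescence signal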
hIAP block – human IAP inhibitors, primary screen, biochemical, luminescence, uHTS; Intestinal-type alkaline phosphatase (Homo sapiens), P09923; purified IAP, CDP-Star luminescence, 30 min; inhibition, % at 10 µM; 330,000 compounds, 0.12% hits;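 active = inhibition reaching a set limit with compound at 10 µM in the primary screen, cut at about 35% in these data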
Large screens that a line does not name were inactive.

O=C(COc1ccc([N+](=O)[O-])cc1)NNC(=O)Nc1ccccc1F	mIAP block 44.3 (no result: bIAP activator, bIAP inh)
COc1ccc(/C=C(/C(=O)c2ccc(Cl)cc2Cl)n2cncn2)cc1	none
Cc1cc(C)n(CC(=O)Nc2ccc3c(c2)OCO3)c(=O)c1C#N	none (no result: bIAP activator, bIAP inh)
CN1CCN(c2ccc(CNS(=O)(=O)Cc3cccc(C(F)(F)F)c3)cc2)CC1	none (no result: bIAP activator, bIAP inh)
O=C(NC1CCN(Cc2ccc(Cl)cc2)CC1)c1cn(-c2ccccc2)nc1-c1cccnc1	mIAP activ 2.3 (no result: bIAP activator, bIAP inh)
O=C(N1CCN(c2ccccc2F)CC1)C1(c2cccs2)CCOCC1	bIAP activator 3.7
c1ccc(N2N=C(c3cccs3)CC2c2ccco2)cc1 (stereo unspecified)	mIAP activ 2.08
CCOC(=O)c1ccc(NC(=O)NC2CCN(CC(=O)NCc3ccc4c(c3)OCO4)CC2)cc1	mIAP activ 2.27
O=C(Nc1ccc2c(c1)CCC2)Nc1ccccc1F	mIAP activ 2.02 (no result: bIAP activator, bIAP inh)
CC(C)(C)OC(=O)CC[C@@H](C(=O)NCCCCCCCCCCC(=O)N1CCN(C(=O)OC(C)(C)C)CC1)n1cc(CCCCCNC(=O)OC(C)(C)C)nn1	mIAP activ 3.2 (no result: bIAP activator, bIAP inh)
Cc1c(CCOC(=O)c2cccc([N+](=O)[O-])c2)sc[n+]1CC(=O)c1ccccc1	mIAP block 43 (no result: bIAP inh)
O=c1cc2c(n[nH]1)-c1ccccc1CC2	none (no result: bIAP activator, bIAP inh)
O=C(O)Cc1ccc(O)c(O)c1	mIAP block 59.8 (no result: bIAP activator, bIAP inh)
CN(CC(=O)Nc1cccnc1)S(=O)(=O)c1ccc(Br)cc1	none (no result: bIAP activator, bIAP inh)
Fc1ccc(C2CC(c3cccs3)=NN2c2ccccc2)cc1 (stereo unspecified)	mIAP activ 2.3
COc1ccc(S(=O)(=O)Nc2cccc(/C=C/C(=O)O)c2)cc1	bIAP activator 4.6
COc1cccc(/C=N/NC(=O)c2cnccn2)c1	bIAP activator 2.2
COC(=O)c1ccc(NC(=S)NC2CCCCC2C)cc1 (stereo unspecified)	mIAP activ 2.57
CC(C)N1C(=O)C(=O)N(CC(=O)N(C)c2ccccc2)C1=O	none (no result: bIAP activator, bIAP inh)
CCN(CC(=O)Nc1ccc(NC(C)=O)cc1)C(=O)c1ccccc1SCC(=O)N1CCCC1	none (no result: bIAP activator, bIAP inh)
CCOC(=O)C1CCN(C(=O)C2(NC(=O)Nc3ccccc3Cl)CCCCC2)CC1	bIAP activator 3.5
CCOc1ccc(OCCC(=O)NNC(=O)c2ccncc2)cc1	none (no result: bIAP activator, bIAP inh)
CCN(CC)c1ccc2cc(-c3nc4ccccc4n3C)c(=O)oc2c1	bIAP activator 2.6 (no result: hIAP act, mIAP activ, mIAP block, hIAP block)
CC(=O)N1c2ccc(S(=O)(=O)N(C)CC(=O)Nc3ccccc3C)cc2CC1C (stereo unspecified)	none (no result: bIAP activator, bIAP inh)
C#CCOCCOCCOCCNc1nc(N2CCN(C(=O)CCCCCCCCCCNC(=O)Cn3cc(CCCCCN)nn3)CC2)nc(N2CCN(C(=O)CCCCCCCCCCNC(=O)[C@@H]([C@H](C)O)n3cc(C)nn3)CC2)n1	none (no result: bIAP activator, bIAP inh)
CC(=O)C1=C(C)NC(SCC(=O)c2ccc(Cl)c(Cl)c2)=C(C#N)C1c1ccco1 (stereo unspecified)	hIAP block 35.0
CCN(CCNC(=O)C1CCN(Cc2nc(-c3cccc(Cl)c3)oc2C)CC1)c1ccccc1	bIAP activator 2.9
CCOC(=O)c1ccc(NC(=O)NCc2ccccc2)cc1	none
CC(C)C(C(=O)O)N1CCS(=O)(=O)CC1 (stereo unspecified)	none
Cc1ccc(C)c(CN2CCC(CNC(=O)Nc3ccc(Br)cc3F)CC2)c1	mIAP activ 3.2 (no result: bIAP activator, bIAP inh)
COc1ccc(S(=O)(=O)N2CCCC2c2cccs2)cc1 (stereo unspecified)	none (no result: bIAP activator, bIAP inh)
S=C(NCc1ccccc1)NC1CCCc2ccccc21 (stereo unspecified)	mIAP activ 2.6
CC1CCC(NC(=O)CCNS(=O)(=O)c2ccc3c(c2)CCC(=O)N3)CC1 (stereo unspecified)	none (no result: bIAP activator, bIAP inh)
CCOC(=O)C1CCCN(C(=O)c2cc(CN3C(=O)c4ccccc4C3=O)ccc2OC)C1 (stereo unspecified)	none (no result: bIAP activator, bIAP inh)
Cc1ccc(C)c(C(C)NC(=S)NCc2ccc(F)cc2)c1 (stereo unspecified)	mIAP activ 2.17 (no result: bIAP activator, bIAP inh)
Cc1ccc2cc(/C=N/NC(=O)c3ccccc3O)c(Cl)nc2c1	bIAP activator 2.1
CCOC(=O)c1ccc(NC(=O)Nc2ccc(F)cc2)cc1	mIAP activ 2.54
FC(F)(F)Sc1ccc(NC(=S)NCc2ccccc2)cc1	mIAP activ 2.3 (no result: bIAP activator, bIAP inh)
Cc1cc(Cl)ccc1NC(=O)C(=O)N/N=C/c1ccc2c(c1)OCO2	none (no result: bIAP activator, bIAP inh)
O=C(Cn1c(CSc2ccccc2)nc2ccccc21)Nc1ccccc1	none (no result: hIAP act, mIAP activ, mIAP block, hIAP block)
CC1CCN(C(C(=O)Nc2ccc3c(c2)OCO3)c2ccccc2)CC1 (stereo unspecified)	bIAP activator 2.7
CCOc1ccc(NC(=O)Nc2ccc3c(c2)N(C)C(=O)CS3)cc1	mIAP activ 2.3
COCCOCCn1c(/C=C/c2ccccc2)nc2ccccc21	none
Cc1cc(C(=O)C(=O)O)c(C)n1-c1ccc(Cl)c(Cl)c1	bIAP activator 2.5
CCOC(=O)c1ccc(NC(=O)NCc2ccccc2OC)cc1	mIAP activ 2.35
CS(=O)(=O)c1ccc(Cl)c(NC(=O)Cc2c(Cl)cccc2Cl)c1	none
COc1ccc(-n2cnnc2SCC(=O)Nc2ccccc2F)cc1	none (no result: bIAP activator, bIAP inh)
O=C1c2c(O)cc(O)cc2O[C@@]12c1c(cc(O)c3c1O[C@H](c1ccc(O)cc1)[C@@H](O)C3)O[C@@H]2c1ccc(O)cc1	mIAP block 41
N#CC1=C(N)Oc2cc(O)ccc2C1c1ccc(Br)s1 (stereo unspecified)	none (no result: bIAP activator, bIAP inh)
CCN(C1CCCCC1)S(=O)(=O)c1cc2c3c(c1)CCN3C(=O)CC2	none (no result: bIAP activator, bIAP inh)
S=c1[nH]nc(-c2ccccc2Cl)n1Cc1ccccc1	none
